According to ChEMBL document CHEMBL1926503, “Efficient one-pot preparation of novel fused chromeno[2,3-d]pyrimidine and pyrano[2,3-d]pyrimidine derivatives” (2012):

How the values were obtained:
Assay type in all cases: functional
Aspergillus flavus [1] = experiment: Antifungal activity against Aspergillus flavus at 1 to 10 mg/mL after 3 to 4 days by agar well diffusion method
Method in brief: (§1)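 Fungi were grown on Sabouraud dextrose agar (glucose–peptone–agar 40:10:15) after single-spore purification. Wells (4 mm × 2 mm) were cut and their bottoms sealed with 0.8% soft agar, then loaded with DMSO solutions at 10 mg/mL. DMSO served as control and amphotericin B as reference. Plates incubated at 30 °C for 3–4 days. Inhibition zone diameter was measured three times by caliper and averaged.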

Pseudomonas aeruginosa = experiment: Antibacterial activity against Pseudomonas aeruginosa at 1 to 10 mg/mL after 24 hrs by agar well diffusion method
Method in brief: (§2)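 Agar well diffusion. Bacterial pellets from a 24 h culture (about 10⁴–10⁶ CFU/ml) were spread on nutrient agar (tryptone 1%, yeast extract 0.5%, NaCl 0.5%, agar 1%, pH 7.0). Wells received DMSO solutions at 10 mg/mL, with DMSO as control and tetracycline as reference. Plates ran 24 h at 37 °C. Each zone was measured three times by caliper and averaged; three runs per culture.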

Candida albicans [2] = experiment: Antifungal activity against Candida albicans after 3 to 4 days by agar well diffusion method
Method in brief: (§3)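 Agar well diffusion on Sabouraud dextrose agar (glucose–peptone–agar 40:10:15), with cultures purified by single-spore isolation. Wells (4 mm × 2 mm) were sealed at the bottom with 0.8% soft agar and loaded with DMSO solutions. DMSO served as control and amphotericin B as reference. Incubation was 30 °C for 3–4 days; each zone was measured three times by caliper and averaged.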

Aspergillus flavus [3] = experiment: Antifungal activity against Aspergillus flavus after 3 to 4 days by agar well diffusion method; method in brief: as §3
Candida albicans [4] = experiment: Antifungal activity against Candida albicans at 1 to 10 mg/mL after 3 to 4 days by agar well diffusion method; method in brief: as §1
Staphylococcus aureus = experiment: Antibacterial activity against Staphylococcus aureus at 1 to 10 mg/mL after 24 hrs by agar well diffusion method; method in brief: as §2

| SMILES | diameter of the inhibition zone (DIZ) (Aspergillus flavus [1]) | diameter of the inhibition zone (DIZ) (Pseudomonas aeruginosa) | MIC (Candida albicans [2]) | MIC (Aspergillus flavus [3]) | diameter of the inhibition zone (DIZ) (Candida albicans [4]) | diameter of the inhibition zone (DIZ) (Staphylococcus aureus) |
| --- | --- | --- | --- | --- | --- | --- |
| O=c1[nH]c(=S)nc2oc3cc(O)ccc3cc1-2 | 0 mm | 14 mm | < 50 µg/mL | < 50 µg/mL | 0 mm | 15 mm |
| COc1cc(C2C(C#N)=C(N)Oc3[nH]c(=S)[nH]c(=O)c32)cc(OC)c1OC (centres undefined) | 0 mm | 13 mm | < 50 µg/mL | < 50 µg/mL | 10 mm | 13 mm |
| CCOC(=O)C1=C(N)Oc2[nH]c(=S)[nH]c(=O)c2C1c1ccc(Cl)cc1 (centres undefined) | 0 mm | 19 mm | < 50 µg/mL | < 50 µg/mL | 13 mm | 16 mm |
| CCOC(=O)C1=C(N)Sc2[nH]c(=S)[nH]c(=S)c2C1c1ccc(Cl)cc1 (centres undefined) | 14 mm | 18 mm | < 50 µg/mL | < 50 µg/mL | 14 mm | 16 mm |
| CCOC=C1C(=O)NC(=S)NC1=O | 0 mm | 13 mm | – | – | 12 mm | 13 mm |
| NNC=C1C(=O)NC(=S)NC1=O | 36 mm | 18 mm | – | – | 0 mm | 18 mm |
| COc1cc(C2c3c(nc(N)c(C#N)c3N)Oc3[nH]c(=S)[nH]c(=O)c32)cc(OC)c1OC (centres undefined) | 0 mm | 12 mm | < 50 µg/mL | < 50 µg/mL | 10 mm | 13 mm |
| COc1cc(C2C(C#N)=C(NS(=O)(=O)c3ccccc3)Oc3[nH]c(=S)[nH]c(=O)c32)cc(OC)c1OC (centres undefined) | 0 mm | 13 mm | < 50 µg/mL | < 50 µg/mL | 12 mm | 14 mm |
| COc1cc(C2c3c(nc[nH]c3=O)Oc3[nH]c(=S)[nH]c(=O)c32)cc(OC)c1OC (centres undefined) | 0 mm | 13 mm | < 50 µg/mL | < 50 µg/mL | 11 mm | 15 mm |
| C[C@@H]1[C@H](O)[C@@H](C)/C=C/C=C/C=C/C=C/C=C/C=C/C=C/[C@H](O[C@@H]2O[C@H](C)[C@@H](O)[C@H](N)[C@@H]2O)C[C@@H]2O[C@](O)(C[C@@H](O)C[C@@H](O)[C@H](O)CC[C@@H](O)C[C@@H](O)CC(=O)O[C@H]1C)C[C@H](O)[C@H]2C(=O)O [AMPHOTERICIN B] | 16 mm | – | – | – | 19 mm | – |
| CN(C)[C@@H]1C(O)=C(C(N)=O)C(=O)[C@@]2(O)C(O)=C3C(=O)c4c(O)cccc4[C@@](C)(O)[C@H]3C[C@@H]12 [TETRACYCLINE] | – | 28 mm | – | – | – | 26 mm |
